Assay results pooled from the literature.
Lines come from different studies, so protocols differ.
Target: Serine/threonine-protein kinase SIK2 (SIK2, Homo sapiens, UniProt Q9H0K1)

Compound	test	conditions	remaining binding
COc1ccnn2ncc(-c3ccnc(N(C)C)n3)c12	binding	1 µM	92%
O=C(NCCCN1CCOCC1)c1ccc(Nc2nccc(-c3cc4ccccc4s3)n2)cc1	binding, competition with immobilised ligand	1 µM	51%
C[C@@H](c1cccc(C#N)c1)n1cc(Cl)cc(C(N)=O)c1=N	cell-free assay, competition with immobilised ligand	1 µM	100%
O=C(Nc1c[nH]nc1C(=O)NC1CCNCC1)c1cc(F)cc(F)c1	binding, competition with immobilised ligand	1 µM	100%
c1cnn2ncc(-c3ccnc(N4CCC45COC5)n3)c2c1	binding	1 µM	96%
Nc1ncc2c(n1)-c1c([nH]c3ccc(C#CC4CC4)cc13)CCCC2	binding, competition with immobilised ligand	1 µM	81%
c1ccc(N2CCN(Cc3nc4ccccc4[nH]3)CC2)nc1	binding, competition with immobilised ligand	1 µM	100%
O=C(c1ccc(Nc2nccc(-c3cc4ccccc4s3)n2)cc1)N1CCC(N2CCCC2)CC1	binding, competition with immobilised ligand	1 µM	45%
CC(=O)Nc1c(C(C)=O)c(=O)n(C)c2nc(-c3ccc(Cl)cc3Cl)c(-c3ccc(Cl)cc3)cc12	cell-free assay, competition with immobilised ligand	1 µM	100%
N[C@H]1CCN(c2nccc(-c3cnn4ncccc34)n2)C1	binding	1 µM	87%
COc1cnc(Nc2cccc(S(N)(=O)=O)c2)nc1N1CCN(c2ccccc2)CC1	binding, competition with immobilised ligand	1 µM	100%
CN(C)c1nccc(-c2cnc3ncccn23)n1	binding	1 µM	100%
N#Cc1ccc(Nc2ccc3[nH]c(=O)[nH]c3c2)c(Cl)c1	cell-free assay, competition with immobilised ligand	1 µM	100%
C[C@H]1CCN(c2nccc(-c3cnn4ncccc34)n2)C1	binding	1 µM	100%
CNC(=O)[C@@H]1CC[C@@H](n2c(-c3ccc4cnccc4c3)nc3ccc(C(=O)NCc4cccc(C(N)=O)c4)cc32)C1	binding, competition with immobilised ligand	1 µM	97%
COc1ncc2cc3ccccc3nc2c1C#N	cell-free assay, competition with immobilised ligand	5 µM	94%
COc1ccc2c(c1)O[C@@H](c1ccc(OC)c(OC)c1)C[C@H]2NC(=O)C1(c2ccc3c(c2)OC(F)(F)O3)CC1	cell-free assay, competition with immobilised ligand	1 µM	95%
F[C@@H]1CCN(c2nccc(-c3cnn4ncccc34)n2)C1	binding	1 µM	100%
COCCOc1nc(-c2ccc(Cl)nc2)nc2c1CN(C(=O)c1ncn3ccccc13)CC2	cell-free assay, competition with immobilised ligand	0.1 µM	100%
O=C(c1ccc(Nc2ncc(Cl)c(-c3ccc(Cl)s3)n2)cc1)N1CCC(N2CCCC2)CC1	binding, competition with immobilised ligand	1 µM	21%
O=S(=O)(NC1CCC(c2cc(F)ccc2F)(S(=O)(=O)c2ccc(Cl)cc2)CC1)C(F)(F)F (stereo not shown)	cell-free assay, competition with immobilised ligand	1 µM	100%
C[C@@H](c1ccc(-n2cnc3c(N)ncnc32)cc1)N1CCc2nn(C)c(Cc3ccccc3)c2C1=O	binding, competition with immobilised ligand	0.1 µM	73%
